The values below come from ChEMBL document CHEMBL4513216, “Probing the Open Global Health Chemical Diversity Library for Multistage-Active Starting Points for Next-Generation Antimalarials” (ACS Infect Dis, 2020).

Structures are written as SMILES.

A short description of the data set: Toxicity liver stage against HepG2, at 10uM. It is filed as cell-based. More on the design: test concentration 10 uM, cell line HepG2-A16-CD81EGFP. The note with it: human, HepG2-A16-CD81EGFP cells; read-out: INHIBITION
The method, boiled down: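 Uninfected HepG2-A16-CD81EGFP cells, 3 × 10^3 per well, 1536-well, plated on prespotted compound at 10 μM final, parasite-free screening media added to match infected plates; puromycin 10 μM positive, DMSO 0.5% negative; run in parallel with 48 h PbLuc assay at 37 °C, 5% CO2; viability by CellTiter-Glo luminescence, normalized to controls.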
For `COc1ncc(NS(=O)(=O)c2ccc(OC)c(C)c2)c(OC)n1`, the cytotoxicity at 10 µM amounted to 34.8%.

As to `CSCc1ccc(CNCCCN2CCOCC2)o1`, the cytotoxicity at 10 µM is 5.81%.

As to `CC1CN(S(=O)(=O)c2ccc(F)cc2F)c2cccnc2O1` (configuration not stated), the cytotoxicity at 10 µM was 2.02%.

Take `CC(C)CS(=O)(=O)N1C[C@@H]2C[C@H](C(=O)N3CCOCC3)[C@H](C1)O2`: the cytotoxicity at 10 µM was -2.71%.

Turning to `COc1ccccc1C(=O)NC(CC(=O)O)c1cccs1` (configuration not stated), the cytotoxicity at 10 µM was -0.337%.

In the case of `Fc1ccc(-c2c[nH]c([C@@H]3COCCN3)n2)cc1`, the cytotoxicity at 10 µM is -0.0368%.

In the case of `CCC(C)(COc1ncccc1Cl)NCC(=O)Nc1ccc(Br)cn1` (configuration not stated), the cytotoxicity at 10 µM is -2.89%.

Turning to `COCC1CN(Cc2cccc(C#N)c2)Cc2nccn2C1` (configuration not stated), the cytotoxicity at 10 µM was -141%.

On to `CC(C)(C(=O)NCC1CCN(Cc2cccnc2)C1)c1ccccc1` (configuration not stated), for which the cytotoxicity at 10 µM was -1.66%.

For `CC(C1CCN(Cc2cnn(C)c2C2CC2)CC1)N1CCN(C)CC1` (configuration not stated), the cytotoxicity at 10 µM is -11.9%.

As to `COC(=O)C1CN(Cc2ccc(-c3ccncc3)cc2F)C[C@@H](C)O1` (some centres not stated), the cytotoxicity at 10 µM is 1.63%.

As for `CC(=O)N1CCCC1c1nnc2n1CCCCC2` (configuration not stated), the cytotoxicity at 10 µM turned out to be 4.31%.

Turning to `CCn1cnnc1CNC(=O)N1CCOC(c2ccc(F)cc2)C1` (configuration not stated), the cytotoxicity at 10 µM amounted to 5.53%.

For the compound `Cc1cnccc1NCCNC(=O)C1CCCN(Cc2ccco2)C1` (configuration not stated), the cytotoxicity at 10 µM is -7.67%.

Take `COc1ccc(CCNC(=O)Nc2cc(C)nn2C)cc1`: the cytotoxicity at 10 µM is -2.87%.

On to `CN1CCC(C)(CN(C)Cc2ccc(CCC(C)(C)O)cc2)C1` (configuration not stated), for which the cytotoxicity at 10 µM is -6.44%.

Consider `CC(=O)N1CCN(C2CCc3ccccc32)CC1` (configuration not stated), for which the cytotoxicity at 10 µM was -44.7%.

Take `Cn1cc(C2CCCN2C(=O)CS(=O)(=O)C2CCCC2)cn1` (configuration not stated): the cytotoxicity at 10 µM is -4.8%.

Regarding `CS(=O)(=O)CCOCCNc1ccc2ccc(F)cc2n1`, the cytotoxicity at 10 µM came out at 3.55%.

On to `CCc1ccc(CNC(=O)N2CCN(Cc3cc(C)no3)CC2)s1`, for which the cytotoxicity at 10 µM stood at 1.45%.

For `CCCc1ncc(C(=O)N2CCOc3ncccc32)s1`, the cytotoxicity at 10 µM was 11.6%.

Consider `CCOCC(=O)Nc1cccc(Oc2ccccn2)c1`, for which the cytotoxicity at 10 µM is -2.41%.

For `COCc1nc(Cn2ncn3cccc3c2=O)no1`, the cytotoxicity at 10 µM was -8.98%.

With `Cc1cc(=O)[nH]c(=O)n1COCCOCc1ccccc1`, the cytotoxicity at 10 µM is 3.36%.

In the case of `Cc1cc(CS(=O)(=O)N(C)C(C)c2ccc(F)cc2)on1` (configuration not stated), the cytotoxicity at 10 µM came out at 6.72%.

With `Cc1nc(CN2CCc3ccc(S(N)(=O)=O)cc32)oc1C`, the cytotoxicity at 10 µM amounted to 2.63%.

Consider `Cc1ccc(CC(=O)N2CCCC(c3nc(C)cs3)C2)cn1` (configuration not stated), for which the cytotoxicity at 10 µM is -8.13%.

Take `COCCCOc1ccc(C(=O)N(C)Cc2cccc(O)c2)cn1`: the cytotoxicity at 10 µM was -9.63%.

For `COc1ccccc1C1CCN(c2ccc3cc[nH]c3n2)CC1`, the cytotoxicity at 10 µM is -6.78%.

Turning to `c1ccc(C[C@H]2CN(Cc3nccs3)CC[C@H]2OCC2CC2)cc1`, the cytotoxicity at 10 µM stood at 5.27%.

As for `COc1ccc(C(C)NCc2cnnn2C)cc1F` (configuration not stated), the cytotoxicity at 10 µM is -9.72%.

Turning to `CC(C)c1nnc2sc(CC3CCS(=O)(=O)C3)nn12` (configuration not stated), the cytotoxicity at 10 µM is -6.48%.

Take `CN1C(=O)CC(c2ccccc2)C12CCN(c1ncc(F)cn1)CC2` (configuration not stated): the cytotoxicity at 10 µM is -108%.

Consider `CN(CCCO)c1nc(-c2ccc(C(N)=O)cc2)nc2c1CCNC2`, for which the cytotoxicity at 10 µM is -2.86%.

Turning to `c1csc(CN2CCC3(CC2)COCCN3CC2CC2)n1`, the cytotoxicity at 10 µM is 5.53%.

With `O=C(c1nnn(-c2ccccc2)n1)N(CCO)CCO`, the cytotoxicity at 10 µM was -1.48%.

In the case of `CCc1nc(CN(C)C2CCN(CC(=O)N3CCOCC3)C2)no1` (configuration not stated), the cytotoxicity at 10 µM is -5.32%.

For `Cc1nc(C2CCCN2Cc2ccon2)no1` (configuration not stated), the cytotoxicity at 10 µM was -18%.

Turning to `COc1cnc(N2CCC(Oc3ccccc3OC)(C(=O)O)CC2)nc1`, the cytotoxicity at 10 µM was -13.5%.

Regarding `Fc1ccccc1-c1cccc(C2CCCN(C3CCOCC3)C2)n1` (configuration not stated), the cytotoxicity at 10 µM was 0.22%.

As for `CCN1CC(C(=O)NCCn2cccc2)CCC1=O` (configuration not stated), the cytotoxicity at 10 µM is -1.64%.

Turning to `Cc1cnc2c(S(=O)(=O)N(C)C3CCS(=O)(=O)C3)cccc2c1` (configuration not stated), the cytotoxicity at 10 µM is -5.44%.

`Cn1c(CNc2c(F)cccc2-n2cccn2)cc(=O)n(C)c1=O`: the cytotoxicity at 10 µM was -7.79%.

With `Cc1nn(Cn2ccc(C(=O)N3CCOCC3)n2)c(C)c1Cl`, the cytotoxicity at 10 µM was -0.112%.

Take `O=C([C@H]1CC[C@@H]2[C@@H](CCN2c2ncccn2)O1)N1CCCCO1`: the cytotoxicity at 10 µM was 6.46%.

As to `Cc1noc(CN2CCN(c3cncc(Cl)n3)CC2)n1`, the cytotoxicity at 10 µM was 2.74%.

On to `CN(C)C(=O)c1ccc2c(c1)nc(N1CC[C@H](O)C1)n2C`, for which the cytotoxicity at 10 µM is -18.8%.

Take `O=C(CN1CCS(=O)(=O)CC1)NC1CCOc2ccccc21` (configuration not stated): the cytotoxicity at 10 µM turned out to be 5.44%.

Regarding `O=S(=O)(c1cccs1)N1CCCC2(COCCN(c3cccnc3)C2)C1` (configuration not stated), the cytotoxicity at 10 µM is -78.5%.

On to `CCCN1CCCC2(CCN(S(=O)(=O)N3CCC(OC)CC3)C2)C1=O` (configuration not stated), for which the cytotoxicity at 10 µM came out at 1.48%.

Turning to `Cc1ccc(S(=O)(=O)N2CSCC2C(=O)N(C)C2CC2)cc1Cl` (configuration not stated), the cytotoxicity at 10 µM was -9.42%.

With `CCn1cc(S(=O)(=O)NCc2ccnc(-n3ccnc3)c2)cn1`, the cytotoxicity at 10 µM was -1.78%.

Take `Cc1nc2c(c(N3CC=CC3)n1)CCN(Cc1ccoc1)CC2`: the cytotoxicity at 10 µM is -6.51%.

With `COCC(=O)N1CCC(C(=O)N(C)CCCc2nccn2C)CC1`, the cytotoxicity at 10 µM is -1.81%.

In the case of `CCN(CC)CCNC(=O)CCc1c(C)nn(-c2cccc(Cl)c2)c1C`, the cytotoxicity at 10 µM is -5.34%.

Turning to `COCC(C)NCc1nc(-c2ccc(C)cc2)c(-c2ccccn2)[nH]1` (configuration not stated), the cytotoxicity at 10 µM is -3.81%.

With `CC(C)Nc1nc(O)cc(C2CC(=O)N(Cc3ccccn3)C2)n1` (configuration not stated), the cytotoxicity at 10 µM was -16.9%.

On to `c1ccc(N2CC[C@H](OCC3CC3)[C@@H]2Cc2cccnc2)nc1`, for which the cytotoxicity at 10 µM was 7.53%.

For the compound `COc1ccccc1OC1CN(C(=O)c2ccc(C(C)=O)s2)C1`, the cytotoxicity at 10 µM worked out at 2.01%.

In the case of `CCN1CCO[C@@H]2CN(C(=O)c3ccc4[nH]ccc4c3)CC[C@@H]2C1`, the cytotoxicity at 10 µM was -116%.

`Cc1cc(C(=O)N2CCc3[nH]cnc3C2C(=O)O)c(-c2ccccc2)o1` (configuration not stated): the cytotoxicity at 10 µM was -1.33%.

As to `CCc1nn(C)c(Cl)c1CN1CCC2(C1)CN(C)C(=O)O2` (configuration not stated), the cytotoxicity at 10 µM was 1.95%.

Take `CN1CCOC(CNCCc2ccccn2)C1` (configuration not stated): the cytotoxicity at 10 µM was -4.77%.

As to `O=C(C1CCCC1)N1CC2(CCN(C3COC3)CC2)Cc2ccccc21`, the cytotoxicity at 10 µM is 7.91%.

Consider `Cc1ccc(CN2CCC3(CC(C(=O)NCC4CC4)=NO3)C2)cc1C` (configuration not stated), for which the cytotoxicity at 10 µM amounted to 3.84%.

For the compound `CCS(=O)(=O)N1CCC2(CN(C(=O)c3cn(C)cn3)C2)C1`, the cytotoxicity at 10 µM turned out to be 6.4%.

As to `c1cc(-c2nnc3sc(CCN4CCCC4)nn23)ccn1`, the cytotoxicity at 10 µM is -4.31%.

Turning to `CC(CNc1nccc(C(C)C)n1)Oc1cccnc1` (configuration not stated), the cytotoxicity at 10 µM was found to be 4.34%.

As to `CC(=O)N1CCO[C@@H]2CN(S(=O)(=O)c3cccnc3)C[C@@H]2C1`, the cytotoxicity at 10 µM was 3.02%.

As to `O=C1CCOC[C@]2(CN(Cc3ccccc3)C[C@H]2c2ccccc2)N1`, the cytotoxicity at 10 µM was -14.1%.

On to `CN1CCOC(CNC(=O)COc2ccc(F)cc2F)C1` (configuration not stated), for which the cytotoxicity at 10 µM was -5.51%.

Take `OCCN1CCN(Cc2coc(-c3cccc(F)c3)n2)CC1`: the cytotoxicity at 10 µM was -21.6%.
